Laboratory results as given in publication PMC8682075 (Biochimie, 2020).
Entries after “also recorded” stand apart in the source; their conditions may differ. Each block holds one compound with its values, some of them ahead of it.

Assays:
[1] = target: T1, MMUT WT (Homo sapiens, UniProt P22033); assay: Activity screen; type: biochemical; details: cobamide 1 μM, MMUT WT 0.01 μM, 30 minutes
T1 sequence (P22033 33-750): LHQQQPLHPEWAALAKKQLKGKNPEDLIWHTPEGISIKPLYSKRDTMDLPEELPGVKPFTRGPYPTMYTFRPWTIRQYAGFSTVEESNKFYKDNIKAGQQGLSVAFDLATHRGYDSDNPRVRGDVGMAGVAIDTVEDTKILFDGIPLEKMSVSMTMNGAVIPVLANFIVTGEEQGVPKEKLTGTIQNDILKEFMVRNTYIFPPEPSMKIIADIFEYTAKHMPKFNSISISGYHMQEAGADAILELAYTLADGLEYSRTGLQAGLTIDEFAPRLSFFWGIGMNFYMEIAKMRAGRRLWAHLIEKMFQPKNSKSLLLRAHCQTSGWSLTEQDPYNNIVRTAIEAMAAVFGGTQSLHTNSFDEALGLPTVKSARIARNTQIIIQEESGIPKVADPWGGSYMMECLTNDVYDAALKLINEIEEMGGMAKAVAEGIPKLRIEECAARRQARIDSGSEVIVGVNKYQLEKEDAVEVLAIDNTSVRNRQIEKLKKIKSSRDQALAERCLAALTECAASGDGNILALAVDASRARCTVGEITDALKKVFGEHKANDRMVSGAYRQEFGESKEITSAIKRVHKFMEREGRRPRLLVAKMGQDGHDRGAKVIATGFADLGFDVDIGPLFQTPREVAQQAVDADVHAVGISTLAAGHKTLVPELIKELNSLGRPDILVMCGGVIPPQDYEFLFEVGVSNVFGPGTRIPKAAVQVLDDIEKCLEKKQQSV
Procedure, shortened: (§1)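 At 30 °C, reaction was started with thiokinase, MgCl₂, ADP and methylmalonyl-CoA. Final levels were cofactor 1 μM and (R)-methylmalonyl-CoA 2 mM. Enzyme was WT 0.01 μM, G717V 1 μM, other variants 0.1 μM. After 30 min, an aliquot went into 2.5 mM DTNB; CoA was taken from A412 (ε 14,150 M⁻¹ cm⁻¹).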

[2] = target: T2, MMUT (methylmalonyl-CoA mutase) (Homo sapiens, UniProt P22033); assay: Cobamide equilibrium binding by quenching of intrinsic protein fluorescence; details: for binding to MMUT (in words): micromolar cobamide concentrations
T2 sequence (P22033 33-750): T1 sequence (P22033 33-750)
Procedure, shortened: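 Fluorescence quenching used MMUT at 0.2 μM, from N-terminal His-tag (E. coli BL21(DE3)pLysS) and C-terminal His-tag preparations. Adenosylated cofactor was titrated at 0.19–2.5 μM or 0.23–2.5 μM, depending on cofactor class. Plate-reader excitation/emission was 282/340 nm. Kd came from a quadratic fit allowing for ligand depletion. Values were averaged over ≥5 technical replicates from ≥2 independent experiments.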

[3] = test system: Human intrinsic factor (IF); details: cited from earlier work
[4] = target: T2, MMUT (methylmalonyl-CoA mutase); assay: Coupled thiokinase/DTNB spectrophotometric MMUT activity assay; type: biochemical; details: for MMUT activity with the cobamide (in words): coupled spectrophotometric assay; for KM, app relative to AdoCbl: higher than AdoCbl
Procedure, shortened: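 In the coupled kinetic assay, succinyl-CoA was converted by thiokinase to CoA, which was detected spectrophotometrically with DTNB. C-terminally His-tagged MMUT was at 10 nM. Enzymatically made (R)-methylmalonyl-CoA was fixed at 4 mM. Adenosylated cofactor was varied per cofactor, from 0.031 μM at lowest to 12 μM at highest. K_M,app and k_cat come from ≥5 replicates over ≥2 independent experiments and two biological samples.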

[5] = target: T2, MMUT (methylmalonyl-CoA mutase); assay: Binding kinetics by stopped-flow fluorescence spectroscopy; details: MMUT 0.2 μM, cobamide 4.8 – 16.2 μM (to 24.3 μM for Ado[Phe]Cba)
Procedure, shortened: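 Stopped-flow fluorimetry used C-terminally His-tagged MMUT at 0.2 μM final after mixing. Adenosylated cofactor was added at 4.8, 7.2, 10.8 and 16.2 μM (24.3 μM for one cofactor). Excitation was 282 nm, with emission through a 320 nm long-pass filter. Traces, minus the buffer-addition control, were fitted to first-order exponential decay to give k_obs. k_on was the slope of k_obs versus concentration, from four technical replicates.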

[6] = test system: MMUT variants G648D, V633G, G717V, P86L, Y100C, Y231N; assay: Activity screen; type: biochemical, human; details: cobamide 1 μM, variants 0.1 μM (G717V 1 μM), 30 minutes
Procedure, shortened: as §1

Compound: C/C1=C2/[N-][C@H]([C@H](CC(N)=O)[C@@]2(C)CCC(=O)NC[C@@H](C)OP(=O)([O-])O[C@H]2[C@@H](O)[C@@H](n3cnc4nc(C)nc(N)c43)O[C@@H]2CO)[C@]2(C)N=C(/C(C)=C3N=C(/C=C4N=C1[C@@H](CCC(N)=O)C\4(C)C)[C@@H](CCC(N)=O)[C@]\3(C)CC(N)=O)[C@@H](CCC(N)=O)[C@]2(C)CC(N)=O.[CH2-][C@H]1O[C@@H](n2cnc3c(N)ncnc32)[C@H](O)[C@@H]1O.[Co+3] [Ado[2-MeAde]Cba, adenosyl-2-methyladeninylcobamide]
IF binding relative to AdoCbl [3]: six orders of magnitude more weakly

Compound: C/C1=C2/[N-][C@H]([C@H](CC(N)=O)[C@@]2(C)CCC(=O)NC[C@@H](C)OP(=O)([O-])O[C@H]2[C@@H](O)[C@@H](Oc3ccc(C)cc3)O[C@@H]2CO)[C@]2(C)N=C(/C(C)=C3N=C(/C=C4N=C1[C@@H](CCC(N)=O)C\4(C)C)[C@@H](CCC(N)=O)[C@]\3(C)CC(N)=O)[C@@H](CCC(N)=O)[C@]2(C)CC(N)=O.[CH2-][C@H]1O[C@@H](n2cnc3c(N)ncnc32)[C@H](O)[C@@H]1O.[Co+3] [Ado[Cre]Cba]
binding to MMUT (in words) [2]: bound too strongly to measure a Kd value; also recorded: higher affinity for Ado[Cre]Cba than AdoCbl | kon relative to AdoCbl (in words) [5]: about six times higher | KM, app (in words) [4]: in the range of the benzimidazolyl cobamides | MMUT activity with the cobamide (in words) [4]: active | activity of WT MMUT with the cobamide (in words) [1]: active | activity of MMUT variants with the cobamide (in words) [6]: supported activity to a large extent in all of the variants

Compound: C/C1=C2/[N-][C@H]([C@H](CC(N)=O)[C@@]2(C)CCC(=O)NC[C@@H](C)OP(=O)([O-])O[C@H]2[C@@H](O)[C@@H](n3cnc4cccc(C)c43)O[C@@H]2CO)[C@]2(C)N=C(/C(C)=C3N=C(/C=C4N=C1[C@@H](CCC(N)=O)C\4(C)C)[C@@H](CCC(N)=O)[C@]\3(C)CC(N)=O)[C@@H](CCC(N)=O)[C@]2(C)CC(N)=O.[CH2-][C@H]1O[C@@H](n2cnc3c(N)ncnc32)[C@H](O)[C@@H]1O.[Co+3] [J, 7-methylbenzimidazolylcobamide]
activity of WT MMUT with the cobamide (in words) [1]: active | activity of MMUT variants with the cobamide (in words) [6]: partially or entirely lost the ability to use

Compound: C/C1=C2/[N-][C@H]([C@H](CC(N)=O)[C@@]2(C)CCC(=O)NC[C@@H](C)OP(=O)([O-])O[C@H]2[C@@H](O)[C@@H](n3cnc4cccc(N)c43)O[C@@H]2CO)[C@]2(C)N=C(/C(C)=C3N=C(/C=C4N=C1[C@@H](CCC(N)=O)C\4(C)C)[C@@H](CCC(N)=O)[C@]\3(C)CC(N)=O)[C@@H](CCC(N)=O)[C@]2(C)CC(N)=O.[CH2-][C@H]1O[C@@H](n2cnc3c(N)ncnc32)[C@H](O)[C@@H]1O.[Co+3] [K, 7-aminobenzimidazolylcobamide]
activity of WT MMUT with the cobamide (in words) [1]: active | activity of MMUT variants with the cobamide (in words) [6]: partially or entirely lost the ability to use

Compound: C/C1=C2/[N-][C@H]([C@H](CC(N)=O)[C@@]2(C)CCC(=O)NC[C@@H](C)O)[C@]2(C)N=C(/C(C)=C3N=C(/C=C4N=C1[C@@H](CCC(N)=O)C\4(C)C)[C@@H](CCC(N)=O)[C@]\3(C)CC(N)=O)[C@@H](CCC(N)=O)[C@]2(C)CC(N)=O.[Co+3] [cobinamide]
IF affinity (in words) [3]: low affinity

Compound: adenosyladeninylcobamide [Ado[Ade]Cba]
IF binding relative to AdoCbl [3]: six orders of magnitude more weakly

Compound: cyano-5-hydroxybenzimidazolylcobamide [CN[5-OHBza]Cba]
IF affinity, lower than affinity for CNCbl [3]: no more than 2 fold

Compound: cyano-para-cresolylcobamide [CN[Cre]Cba]
IF affinity (in words) [3]: low affinity

Compound: cyanobenzimidazolylcobamide [CN[Bza]Cba]
IF affinity, lower than affinity for CNCbl [3]: no more than 2 fold

Now from value to compound, other results behind:

activity of WT MMUT with the cobamide (in words) [1]: No activity
Compound: 3-deazaadeninylcobamide

activity of WT MMUT with the cobamide (in words) [1]: No activity
Compound: 6-azabenzimidazolylcobamide

activity of WT MMUT with the cobamide (in words) [1]: No activity
Compound: 6-methyladeninylcobamide

binding to MMUT (in words) [2]: lower affinity than AdoCbl
Compound: C/C1=C2/[N-][C@H]([C@H](CC(N)=O)[C@@]2(C)CCC(=O)NC[C@@H](C)O)[C@]2(C)N=C(/C(C)=C3N=C(/C=C4N=C1[C@@H](CCC(N)=O)C\4(C)C)[C@@H](CCC(N)=O)[C@]\3(C)CC(N)=O)[C@@H](CCC(N)=O)[C@]2(C)CC(N)=O.[CH2-][C@H]1O[C@@H](n2cnc3c(N)ncnc32)[C@H](O)[C@@H]1O.[Co] [Ado-cobinamide]

MMUT activity with the cobamide (in words) [4]: active | activity of WT MMUT with the cobamide (in words) [1]: active
Compound: C/C1=C2/[N-][C@H]([C@H](CC(N)=O)[C@@]2(C)CCC(=O)NC[C@@H](C)OP(=O)([O-])O[C@H]2[C@@H](O)[C@@H](n3cnc4cc(C)ccc43)O[C@@H]2CO)[C@]2(C)N=C(/C(C)=C3N=C(/C=C4N=C1[C@@H](CCC(N)=O)C\4(C)C)[C@@H](CCC(N)=O)[C@]\3(C)CC(N)=O)[C@@H](CCC(N)=O)[C@]2(C)CC(N)=O.[CH2-][C@H]1O[C@@H](n2cnc3c(N)ncnc32)[C@H](O)[C@@H]1O.[Co+3] [Ado[5-MeBza]Cba]

difference in Kd relative to AdoCbl [2]: ~ 25 fold | MMUT activity with the cobamide (in words) [4]: active | KM, app relative to AdoCbl [4]: 10 fold | activity of WT MMUT with the cobamide (in words) [1]: active
Compound: C/C1=C2/[N-][C@H]([C@H](CC(N)=O)[C@@]2(C)CCC(=O)NC[C@@H](C)OP(=O)([O-])O[C@H]2[C@@H](O)[C@@H](n3cnc4ccccc43)O[C@@H]2CO)[C@]2(C)N=C(/C(C)=C3N=C(/C=C4N=C1[C@@H](CCC(N)=O)C\4(C)C)[C@@H](CCC(N)=O)[C@]\3(C)CC(N)=O)[C@@H](CCC(N)=O)[C@]2(C)CC(N)=O.[CH2-][C@H]1O[C@@H](n2cnc3c(N)ncnc32)[C@H](O)[C@@H]1O.[Co+3] [Ado[Bza]Cba]

MMUT activity with the cobamide (in words) [4]: active | KM, app relative to AdoCbl [4]: 100 fold | activity of WT MMUT with the cobamide (in words) [1]: active
Compound: C/C1=C2/[N-][C@H]([C@H](CC(N)=O)[C@@]2(C)CCC(=O)NC[C@@H](C)OP(=O)([O-])O[C@H]2[C@@H](O)[C@@H](Oc3ccccc3)O[C@@H]2CO)[C@]2(C)N=C(/C(C)=C3N=C(/C=C4N=C1[C@@H](CCC(N)=O)C\4(C)C)[C@@H](CCC(N)=O)[C@]\3(C)CC(N)=O)[C@@H](CCC(N)=O)[C@]2(C)CC(N)=O.[CH2-][C@H]1O[C@@H](n2cnc3c(N)ncnc32)[C@H](O)[C@@H]1O.[Co+3] [Ado[Phe]Cba, adenosylphenolylcobamide]

activity of WT MMUT with the cobamide (in words) [1]: active
Compound: adenosyl-5-fluorobenzimidazolylcobamide [compound P]
activity of MMUT variants with the cobamide (in words) [6]: some variants also had appreciable activity

activity of WT MMUT with the cobamide (in words) [1]: No activity
Compound: purinylcobamide
